In ChEMBL document CHEMBL5042548, “Multiparameter Optimization of Oxidative Phosphorylation Inhibitors for the Treatment of Pancreatic Cancer” (J Med Chem, 2022):
Active and inactive are the calls of the source. The calls are words filed in the database; no cut-off is given here.

Tests used:
[1] = AUC(0 to t) in CD-1 mouse at 10 mg/kg, po; assay type: ADME, organism-based; design: dose 10 mg/kg; conditions: in vivo
Procedure, shortened: (§1)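 Plasma PK in CD-1 mice after single i.v. (2 mg/kg) or p.o. (10 mg/kg) dosing. Parameters come from non-compartmental analysis. Bioavailability = (AUC_po×Dose_iv)/(AUC_iv×Dose_po)×100%. Terminal t1/2 is taken from ≥3 points in the terminal phase.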

[2] = Oral bioavailability in CD-1 mouse at 10 mg/kg; assay type: ADME, organism-based; conditions: in vivo; procedure, shortened: as §1
[3] = AUC(0 to t) in CD-1 mouse at 2 mg/kg, iv; assay type: ADME, organism-based; design: dose 2 mg/kg; conditions: in vivo; procedure, shortened: as §1
[4] = AUC (0 to infinity) in CD-1 mouse at 2 mg/kg, iv; assay type: ADME, organism-based; design: route intravenous, time infinity, dose 2 mg/kg; conditions: in vivo; procedure, shortened: as §1
[5] = Terminal elimination half life in CD-1 mouse at 2 mg/kg, iv; assay type: ADME, organism-based; conditions: in vivo, read-out: LambdaZ (converted); procedure, shortened: as §1
[6] = Inhibition of oxidative phosphorylation in human MIA PaCa-2 cells assessed as reduction in ATP production incubated for 24 hrs in glucose-containing medium by celltiter-glo luminescence cell viability assay; assay type: functional, cell-based; conditions: MIA PaCa-2, 24 h
Procedure, shortened: (§2)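 MIA PaCa-2 cells are seeded at 10000 cells/well in glucose RPMI + 10% FBS or in glucose-free RPMI + 10 mM galactose + 10% FBS. Total ATP is measured by CellTiter-Glo luminescence 24 h after compound. IC50 is by nonlinear regression; ≥3 independent experiments.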

[7] = Toxicity in C57BL/6 mouse allografted with mouse Panc02 cells assessed as body weight loss at 10 mg/kg, po administered once a day for 28 days and measured twice per week; assay type: organism-based; conditions: in vivo, 672 h, time 28 day
Procedure, shortened: (§3)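 Female C57BL/6 mice, 6-10 weeks old, get 5×10^6 Pan02 cells s.c. in the right flank and are randomized at ~100 mm3 (n = 5/group). Dosing is daily for 28 days. Vehicle is 10% DMSO/50% PG/40% saline, except 15 mg/kg uses 10% DMSO/60% PG/30% saline. Caliper volume (length×width²)/2 and body weight are recorded twice weekly.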

[8] = Metabolic stability in mouse liver microsomes assessed as half life at 10 uM measured up to 60 mins in presence of NADPH by LC-MS/MS analysis; assay type: ADME, Microsome; conditions: liver microsomes
[9] = system: MIA PaCa-2; assay: Cytotoxicity against human MIA PaCa-2 cells assessed as inhibition of cell growth incubated for overnight in galactose-containing medium followed by compound addition and measured after 3 days by MTT assay; assay type: functional, cell-based; conditions: MIA PaCa-2, 72 h
Procedure, shortened: (§4)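 MIA PaCa-2 3-day MTT in glucose medium (RPMI 1640 + 10% FBS) or galactose medium (glucose-free RPMI + 10 mM galactose + 10% FBS). Galactose wells are seeded at 8000 cells/well. MTT read-out is at 570 nm after DMSO solubilization. IC50 is by nonlinear regression; ≥3 independent experiments.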

[10] = Initial plasma concentration in CD-1 mouse at 2 mg/kg, iv; assay type: ADME, organism-based; procedure, shortened: as §1
[11] = Volume of distribution at steady state in CD-1 mouse at 2 mg/kg, iv; assay type: ADME, organism-based; conditions: in vivo, read-out: Vdss; procedure, shortened: as §1
[12] = system: Panc02; assay: Antitumor activity against Panc02 cells allografted in C57BL/6 mouse syngeneic model assessed as tumor growth inhibition at 10 mg/kg, po administered once daily for 28 days and measured twice per week; assay type: functional, organism-based; conditions: time 28.0 day; procedure, shortened: as §3
[13] = Terminal elimination half life in CD-1 mouse at 10 mg/kg, po; assay type: ADME, organism-based; conditions: in vivo, read-out: LambdaZ (converted); procedure, shortened: as §1
[14] = Metabolic stability in human liver microsomes assessed as half life at 10 uM measured up to 60 mins in presence of NADPH by LC-MS/MS analysis; assay type: ADME, Microsome; conditions: liver microsomes
[15] = Toxicity in C57BL/6 mouse allografted with mouse Panc02 cells assessed as drug tolerability at 10 mg/kg, po administered once a day for 28 days; assay type: organism-based; conditions: in vivo, 672 h, time 28 day
[16] = system: MIA PaCa-2; assay: Cytotoxicity against human MIA PaCa-2 cells assessed as inhibition of cell growth incubated for overnight in glucose-containing medium followed by compound addition and measured after 3 days by MTT assay; assay type: functional, cell-based; conditions: MIA PaCa-2, 72 h; procedure, shortened: as §4
[17] = Clearance in CD-1 mouse at 2 mg/kg, iv; assay type: ADME, organism-based; conditions: in vivo; procedure, shortened: as §1
[18] = Inhibition of oxidative phosphorylation complex I in human MIA PaCa-2 cells assessed as reduction in NAD+/NADH ratio incubated for 48 hrs in glucose-containing medium by NAD/NADH-Glo assay; assay type: cell-based; conditions: MIA PaCa-2, 48 h
Procedure, shortened: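 MIA PaCa-2 cells at 5×10^3/well are treated next day for 48 h in RPMI 1640 + 10% FBS. After a PBS wash, cells are lysed with bicarbonate buffer/1% DTAB. Lysate is split: NAD+ with 0.4 N HCl at 60 °C for 15 min, NADH heated directly, then neutralized. NAD/NADH-Glo luminescence is read after 30 min. IC50 is by nonlinear regression.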

[19] = system: BXPC-3; assay: Cytotoxicity against human BXPC-3 cells assessed as inhibition of cell growth incubated for overnight in glucose-containing medium followed by compound addition and measured after 7 days by MTT assay; assay type: functional, cell-based; conditions: BXPC-3, 168 h
Procedure, shortened: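 7-day MTT in glucose medium (RPMI 1640 + 10% FBS). Seeding is 200 cells/well for MIA PaCa-2 and 300 cells/well for BxPC-3, overnight at 37 °C, 5% CO2, before compound. MTT 3 mg/mL is added for 4 h, then DMSO, and absorbance is read at 570 nm. IC50 is by nonlinear regression; ≥3 independent experiments.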

[20] = Inhibition of oxidative phosphorylation in human MIA PaCa-2 cells assessed as reduction in ATP production incubated for 24 hrs in galactose-containing medium by celltiter-glo luminescence cell viability assay; assay type: functional, cell-based; conditions: MIA PaCa-2, 24 h; procedure, shortened: as §2
[21] = Clearance in CD-1 mouse at 10 mg/kg, po; assay type: ADME, organism-based; conditions: in vivo; procedure, shortened: as §1
[22] = AUC (0 to infinity) in CD-1 mouse at 10 mg/kg, po; assay type: ADME, organism-based; design: route oral, time infinity, dose 10 mg/kg; conditions: in vivo; procedure, shortened: as §1

AUC(0-t) [1]: 0.368 µM·h
F [2]: 11.3%
AUC(0-t) [3]: 0.65 µM·h
AUC(0-inf) [4]: 0.657 µM·h
half-life [5]: 1.42 h
half-life at 10 µM [8]: > 1 h
C0 [10]: 354 ng/mL
Vd [11]: 5.2 L/kg
half-life [13]: 3.06 h
half-life at 10 µM [14]: > 1 h
clearance [17]: 106 mL/min/kg
CL/F [21]: 835 mL/min/kg
AUC(0-inf) [22]: 0.417 µM·h
Compound: CC(C)S(=O)(=O)c1ccc(S(=O)(=O)N2CCC[C@@H](C(=O)N3CCC(F)(F)CC3)C2)cc1
IC50 [6]: > 3000 nM
Activity [7]: Non-Toxic
IC50 [9]: 9.1 nM
Activity [12]: Active
Activity [15]: Non-Toxic
IC50 [16]: > 3000 nM
IC50 [18]: 3.6 nM
IC50 [19]: 50 nM
IC50 [20]: 11 nM
